Test results reported in ChEMBL document CHEMBL4145571, “Ajmaline, Oxindole, and Cytotoxic Macroline-Akuammiline Bisindole Alkaloids from Alstonia penangiana” (J Nat Prod, 2018).
pIC50: −log10 of the molar value.

What was measured:
KB/VJ300 [1] = test: Growth inhibition of human KB/VJ300 cells after 72 hrs by MTT assay; format: functional; settings: KB/VJ300, 72 h
How it was run: (§1)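 Values are mean ± SD from three independent experiments. For the KB/VJ300 line with vincristine, 0.1 μM vincristine was added alongside the test compound. The remaining method details come from earlier published procedures.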

LNCaP = test: Growth inhibition of human LNCAP cells after 72 hrs by MTT assay; format: functional, cell-based; how it was run: as §1
MCF7 = test: Growth inhibition of human MCF7 cells after 72 hrs by MTT assay; format: functional, cell-based; settings: MCF7, 72 h; how it was run: as §1
MDA-MB-231 = test: Growth inhibition of human MDA-MB-231 cells after 72 hrs by MTT assay; format: functional, cell-based; settings: MDA-MB-231, 72 h; how it was run: as §1
PC-3 = test: Growth inhibition of human PC3 cells after 72 hrs by MTT assay; format: functional, cell-based; settings: PC-3, 72 h; how it was run: as §1
[2] = Growth inhibition of human KB/S cells after 72 hrs by MTT assay; format: functional; how it was run: as §1
HT-29 = test: Growth inhibition of human HT-29 cells after 72 hrs by MTT assay; format: functional, cell-based; settings: HT-29, 72 h; how it was run: as §1
KB/VJ300 [3] = test: Growth inhibition of human KB/VJ300 cells after 72 hrs in presence of 0.1 uM of vincristine by MTT assay; format: functional; settings: KB/VJ300, 72 h; how it was run: as §1
A549 = test: Growth inhibition of human A549 cells after 72 hrs by MTT assay; format: functional, cell-based; settings: A549, 72 h; how it was run: as §1
HCT-116 = test: Growth inhibition of human HCT116 cells after 72 hrs by MTT assay; format: functional, cell-based; settings: HCT-116, 72 h; how it was run: as §1

C/C=C1/CN2CC[C@@]34c5cc([C@@H](C)[C@H]6[C@@H]7C[C@H]8c9c(c%10ccccc%10n9C)C[C@@H]([C@@H]7CO[C@@H]6O)N8C)c(OC)cc5N(C)[C@H]3[C@@H]2C[C@H]1C4C(=O)OC (stereo partly drawn)
pIC50 (KB/VJ300 [1]): < 5.00
pIC50 (LNCaP): 5.16
pIC50 (MCF7): 5.42
pIC50 (MDA-MB-231): 5.28
pIC50 (PC-3): < 5.00
pIC50 [2]: 5.70
pIC50 (HT-29): 6.15
pIC50 (KB/VJ300 [3]): < 5.00
pIC50 (A549): 5.08
pIC50 (HCT-116): 5.18

COc1ccc(CCN(C)CCCC(C#N)(c2ccc(OC)c(OC)c2)C(C)C)cc1OC (stereo not drawn) [VERAPAMIL]
pIC50 (KB/VJ300 [3]): 7.00

CC[C@]1(O)C[C@H]2CN(CCc3c([nH]c4ccccc34)[C@@](C(=O)OC)(c3cc4c(cc3OC)N(C=O)[C@H]3[C@@](O)(C(=O)OC)[C@H](OC(C)=O)[C@]5(CC)C=CCN6CC[C@]43[C@@H]65)C2)C1 [VINCRISTINE]
pIC50 (KB/VJ300 [1]): 5.41
pIC50 [2]: 9.52
